FLuc stim CS: affects firefly luciferase, flagging false hits in luciferase stimulation screens | P08659 | ATPlite luciferase biochemical, luminescence, 10 min; 0 = ATP-free wells, 1 = DMSO control | activation factor at 10 µM | 200,000 tested, under 10 active | AID 1027;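 active = luciferase activation factor, scaled between plate controls, of at least 2 with compound at 10 µM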
Target sequence (P08659 whole entry, looked up): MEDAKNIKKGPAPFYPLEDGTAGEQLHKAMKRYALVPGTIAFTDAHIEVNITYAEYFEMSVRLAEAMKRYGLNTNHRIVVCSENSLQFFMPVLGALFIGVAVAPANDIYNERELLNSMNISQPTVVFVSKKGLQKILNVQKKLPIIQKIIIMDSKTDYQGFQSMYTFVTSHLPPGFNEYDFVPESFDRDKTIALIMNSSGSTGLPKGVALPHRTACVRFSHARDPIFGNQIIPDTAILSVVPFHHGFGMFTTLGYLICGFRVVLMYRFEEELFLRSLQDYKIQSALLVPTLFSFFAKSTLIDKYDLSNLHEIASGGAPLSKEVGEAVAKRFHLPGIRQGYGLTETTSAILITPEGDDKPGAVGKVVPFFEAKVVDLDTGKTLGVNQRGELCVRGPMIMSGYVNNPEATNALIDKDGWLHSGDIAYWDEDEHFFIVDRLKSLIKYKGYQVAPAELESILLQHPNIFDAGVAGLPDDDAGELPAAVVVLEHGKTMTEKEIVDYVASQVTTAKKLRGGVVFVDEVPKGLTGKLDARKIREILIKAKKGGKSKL
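System: cell-free luciferase reagent; medium: PBS as buffer for the ATP substrate; doses: test compounds dosed from 2 mM stocks in 100% DMSO; incubation: 10 min, room temperature; measured by: luminescence from luciferase reaction; read-out: luciferase activation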
STAT3 activator: activators of IL-6 induced STAT3 signaling; U3A cells, IL-6 STAT3-luciferase reporter, luminescence; 100% = signal with IL-6 EC80 alone; activation (% of control), % at 5.6 µM; hit rate 0.91% among 190,000; AID 871;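 active = activation above the screen-wide mean of compound activation plus 3 SD, cut at about 130% in these data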
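Material: STAT1-lacking human U3A cells, STAT3 luciferase reporter | Benchmarks: IL-6-only wells as 100% reference | Probe or stimulus: IL-6 (33 ng/mL) | Timing: Compound 1 h, then IL-6 6 h at 37 °C | Detection: Luminescence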
STAT3 blocker: reduces IL-6 driven STAT3 reporter signal; hit rate 0.89% among 190,000; inhibition, % at 5.5 µM; U3A cells, IL-6 STAT3-luciferase reporter, luminescence; host cell line lacks STAT1;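 active = inhibition above the mean inhibition across all screened compounds plus 3 SD, cut at about 44% in these data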
STAT1 blocker: STAT1 signaling inhibition; NIH 3T3 STAT1-luciferase reporter, IFN-gamma, luminescence; inhibition, % at 5.5 µM; hit rate 0.35% among 200,000; AID 920;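 active = inhibition above a set limit, the mean inhibition across all tested compounds plus 3 SD, cut at about 34% in these data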
STAT1 act: increases IFN-gamma driven STAT1 reporter signal; AID 932; activation (% of control), % at 5.5 µM; hit rate 2.6% among 200,000; NIH 3T3 STAT1-luciferase reporter, luminescence; 100% = IFN-gamma alone, no compound;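 active = activation above the screen-wide mean activation plus 3 SD, cut at about 130% in these data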
FLuc inhib CS: inhibits firefly luciferase, flagging false hits in luciferase inhibition screens | P08659 | ATPLite firefly luciferase biochemical luminescence, 10 min | inhibition, % at 10 µM | hit rate 1.5% among 200,000 | AID 1006;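 active = inhibition above about 50% when tested at 10 µM, limit read from the data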
Each line names hits and unclear results; the compound was inactive in the other large screens. Only some compounds are listed: those with a hit (about 4.9% of all), similar ones and a draw of the others.

S=C(NCc1ccc(Cl)cc1Cl)Nc1ccccc1	none
Nc1ccc(-c2nc3ccc(C(=O)O)cc3s2)cc1	STAT3 blocker 104, STAT1 blocker 89, FLuc inhib CS 76
CC1(C)C2CC=C(/C=N/NC(=O)c3ccc(O)cc3)C1C2 (stereo not drawn)	none
COc1ccc(/C=N/NS(=O)(=O)c2ccc(C)cc2)cc1OC(=O)c1ccc(C)cc1	none
CCOCCCNc1nc2ccccc2[nH]1	none
O=C(NC(=S)Nc1ccc2ncccc2c1)c1ccccc1	STAT1 act 131.2
Cc1ccc2nc(NC(=O)c3ccco3)sc2c1	STAT3 blocker 94, STAT1 blocker 59, FLuc inhib CS 90
CCN(CC)c1ccc(-n2cc3c(=O)n(C)c(=O)n(C)c3c2)cc1	none
Cn1c(SCC(=O)c2ccccc2)nnc1-c1ccc(O)cc1	STAT1 act 129
O=C(CSc1nnc(NC(=O)c2ccco2)s1)Nc1ccc2c(c1)OCCO2	FLuc inhib CS 55
O=C(c1cccc(Br)c1)c1cn(-c2ccccc2)nc1C(=O)c1ccccc1	none
O=C(CSc1nnc(NC(=O)c2ccco2)s1)Nc1ccc(F)cc1	none
O=C1N/C(=N\c2ccccn2)SC1Cc1ccc(Cl)cc1 (stereo not drawn)	none
CC(=O)Nc1ccc(C(=O)Nc2nc(-c3ccccn3)cs2)cc1	none
CC(O)C(=O)N/N=C/c1ccccc1C(=O)O (stereo not drawn)	none
c1ccc2c(C3=NNC(=NC4CCCCC4)SC3)c[nH]c2c1	none
O=[N+]([O-])c1ccc(CSc2nc3ccccc3o2)cc1	STAT1 act 132
Cc1ccc(-n2nnc3c(SCC(=O)NCC4CCCO4)ncnc32)cc1 (stereo not drawn)	FLuc inhib CS 55.1
O=C(O/N=C1/CCCc2occc21)c1ccccc1	FLuc inhib CS 69.8
COC(=O)C(NC(=O)c1ccco1)(Nc1cc(C)ccn1)C(F)(F)F (stereo not drawn)	none
CCCCOCCCNc1ncnc2c1[nH]c1ccccc12	STAT3 blocker 56.3, STAT1 blocker 41.3
Cc1nn(-c2ccccc2)c(/N=C/c2ccccc2O)c1-c1ccccc1	none
Cc1sc(NC(=O)c2ccc(F)cc2)c(CN2CCCCCC2)c1C	STAT1 act 131
CC(C)(C)c1ccc(OCc2ccc(C(=O)N/N=C/c3ccc([N+](=O)[O-])cc3)o2)cc1	STAT1 act 131
CCOC(=O)CNC(=O)c1ccc(C#CC2(O)CCCCC2)cc1	none
CCOC(=O)C(NCc1ccc(OC)cc1)(NC(C)=O)C(F)(F)F (stereo not drawn)	none
Cc1occc1C(=O)N/N=C/c1c[nH]c2ccccc12	STAT1 act 132
COc1ccc2[nH]c(=O)c(CNc3ccccc3)cc2c1	STAT1 act 129
O=C(CSc1ccc2c(c1)OCCO2)NCc1ccccc1	none
CC(=O)NS(=O)(=O)c1ccc(NC(=O)CN2C(=O)C3C4C=CC(C4)C3C2=O)cc1 (stereo not drawn)	none
Cc1ccc(S(=O)(=O)NC2CCCCC2)c(C)c1NS(C)(=O)=O	none
Nc1nc(COc2ccccc2)cs1	none
O=C(Nc1ccc(OC(F)F)c(Cl)c1)c1ccccn1	STAT1 act 146.5
CCOc1ccc(-c2nc(CCl)cs2)cc1	FLuc inhib CS 70
O=C(c1cccs1)N1CCc2ccccc21	STAT1 act 139
Cc1ccsc1/C=N\NC(=O)c1n[nH]c2c1CCC2	FLuc inhib CS 71
O=C(O)Cc1cc(C(=O)Nc2ccc(Br)cc2)sc1-c1ccccc1	none
Cc1cc(C(=O)NCCC2=CCCCC2)ccc1[N+](=O)[O-]	STAT1 act 133
COC(=O)N/N=C/c1c[nH]c2ccccc12	none
Fc1ccccc1CSc1nc2ccccc2[nH]1	STAT1 act 136, FLuc inhib CS 51
Cc1ccc(/C=N/c2sc3c(c2C(N)=O)CCCC3)o1	STAT1 act 146
Cc1ccc(-c2nc3ccccc3[nH]2)cc1NC(=O)c1sc2cc(Cl)ccc2c1Cl	none
C[C@@]1([C@@H](NC(=O)c2cccs2)c2ccc(-c3ccccc3)cc2)C[C@H]1C1CCCCC1	none
CCOc1ccc(-c2cc(C(=O)N3CCN(c4ccccn4)CC3)c3ccccc3n2)cc1	FLuc inhib CS 90
CCCSc1nsc(NC(=O)CCC)n1	STAT1 act 131.0
CCOC(=O)c1oc2ccc(S(=O)(=O)n3nc(-c4ccc(OC)cc4)cc3N)cc2c1C	none
Cc1ccc(-n2nnc(-c3cnc4ccccc4c3)n2)cc1	FLuc inhib CS 53.5 (no result: STAT3 activator, STAT3 blocker)
COc1ccc(C(=O)N[C@H](C(=O)Nc2nc3ccccc3[nH]2)C(C)C)cc1	FLuc inhib CS 53
Cc1ccccc1/C=C/c1nc2ccccc2c(=O)n1Cc1ccccc1	none
CC1CC(C)CN(c2ncnc3c2cnn3Cc2ccc(Cl)cc2)C1 (stereo not drawn)	none
Cc1ccc(Cl)c2c1NC(=O)C2(O)CC(=O)c1ccccc1O (stereo not drawn)	STAT3 activator 133.1
CCC(=O)N(CC)c1nc(-c2ccc(OC)cc2)cs1	STAT1 act 143
COc1cccc(-c2nnc(NC(=O)c3cccs3)s2)c1	STAT1 act 138
Cc1ccc(N=C/C(C(=O)C(F)(F)F)=C(\O)c2cccs2)cc1	STAT3 blocker 84, STAT1 blocker 54
CCn1nnc(NC(=O)c2sc3ccccc3c2Cl)n1	FLuc inhib CS 67.1
Cn1nnnc1SCC(=O)N(C1CCCCC1)C1CCS(=O)(=O)C1 (stereo not drawn)	none
Cc1ccccc1OCC(=O)Nc1cccc(C(=O)O)c1	STAT3 blocker 103, STAT1 blocker 97, FLuc inhib CS 59
COc1cccc(NC(=S)N(CCCN2CCOCC2)Cc2cn(C)c3ccccc23)c1	none
CN(C(=O)C1CCOC1)c1nnc(-c2ccncc2)s1 (stereo not drawn)	none
COCCn1c(/C=C/c2ccccc2)nc2ccccc21	STAT1 act 146.0, FLuc inhib CS 85.7
Nc1ccc2oc(-c3ccc4nc[nH]c4c3)nc2c1	STAT1 act 132, FLuc inhib CS 83
CCc1ccc(C(=O)COC(=O)c2cccc(N3C(=O)c4c(C)nc5ccccc5c4C3=O)c2)cc1	FLuc inhib CS 51
CC1CCN(c2nc3ccc(C(=O)O)cc3s2)CC1	STAT3 blocker 109, STAT1 blocker 80, FLuc inhib CS 58
C/C(N)=C(/C#N)C(=O)COC(=O)c1oc2ccccc2c1COC(C)C	none
COc1ccc(/C(N)=N/OC(=O)CSc2ccccc2)cc1OC	STAT1 act 145
Cc1ccc2nc(NC(=S)NC(=O)c3ccco3)sc2c1	FLuc inhib CS 90
CC(C)C(=O)Nc1cccc(-c2csc(-c3ccccc3)n2)c1	none
C/C(CC(C)(C)c1ccccc1)=N\NS(=O)(=O)c1ccccc1	none
COc1ccc2c(c1)sc1nc(-c3ccccc3)cn12	STAT3 blocker 106, STAT1 blocker 71, FLuc inhib CS 97
O=C(NCc1ccc(Cl)cc1)C(=O)NCC1OCCN1C(=O)c1cccs1 (stereo not drawn)	none
O=C(NNc1nc2ccccc2s1)Nc1ccccc1	STAT1 act 137.5
NNC1=N[C@H]2CS(=O)(=O)C[C@H]2S1	none
C[C@@H]1C=C(C(=O)O)O[C@H](OCc2ccc(CO)cc2)C1	none (no result: STAT3 activator, STAT3 blocker)

Bioassay records (PubChem)
